Consider 17 compounds from ChEMBL document CHEMBL1833819, “Dihydroquinazolines as a novel class of Trypanosoma brucei trypanothione reductase inhibitors: discovery, synthesis, and characterization of their binding mode by protein crystallography” (J Med Chem, 2011).

Experiment [1] addresses T1, Trypanothione reductase (Trypanosoma brucei brucei, UniProt P39051). Kind of experiment: Inhibition of recombinant trypanothione reductase from Trypanosoma brucei brucei S427 by DTNB-coupled spectrophotometric assay. In outline: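 Recombinant T. brucei brucei S427 TryR tested in a nonenzymatically coupled spectrophotometric assay, where DTNB reduction to TNB is followed as A412 increase. IC50 is the mean of independent duplicates (at least two replicates).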

The target in experiment [2] is Trypanothione reductase (Trypanosoma cruzi, UniProt P28593). Description: Inhibition of trypanothione reductase from Trypanosoma cruzi by DTNB-coupled spectrophotometric assay.
Experiment [3] has as its system Trypanosoma brucei brucei. Kind of experiment: Antitrypanosomal activity against blood stream form Trypanosoma brucei brucei by resazurin fluorescence-based viability assay. The experiment is classed as functional, organism-based. In outline: (§1)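 Bloodstream-form T. b. brucei parasites and MRC5 cells were assayed in resazurin fluorescence-based viability tests. […] Pentamidine served as the positive control in all T. brucei plates.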

The next experiment has as its system MRC5. Kind of experiment: Cytotoxicity against human MRC5 cells by resazurin fluorescence-based viability assay. In kind it is cell-based. The procedure, abridged: as §1
For orientation: The colour change of resazurin is a common sign of viable cells or microbes.

Experiment [4] has as its target T1, Trypanothione reductase. Description: Competitive inhibition of recombinant trypanothione reductase from Trypanosoma brucei brucei S427 by Lineweaver burk method.
For experiment [5], the target named is T2, Glutathione reductase, mitochondrial (Homo sapiens, UniProt P00390).
T2 sequence (P00390 whole entry): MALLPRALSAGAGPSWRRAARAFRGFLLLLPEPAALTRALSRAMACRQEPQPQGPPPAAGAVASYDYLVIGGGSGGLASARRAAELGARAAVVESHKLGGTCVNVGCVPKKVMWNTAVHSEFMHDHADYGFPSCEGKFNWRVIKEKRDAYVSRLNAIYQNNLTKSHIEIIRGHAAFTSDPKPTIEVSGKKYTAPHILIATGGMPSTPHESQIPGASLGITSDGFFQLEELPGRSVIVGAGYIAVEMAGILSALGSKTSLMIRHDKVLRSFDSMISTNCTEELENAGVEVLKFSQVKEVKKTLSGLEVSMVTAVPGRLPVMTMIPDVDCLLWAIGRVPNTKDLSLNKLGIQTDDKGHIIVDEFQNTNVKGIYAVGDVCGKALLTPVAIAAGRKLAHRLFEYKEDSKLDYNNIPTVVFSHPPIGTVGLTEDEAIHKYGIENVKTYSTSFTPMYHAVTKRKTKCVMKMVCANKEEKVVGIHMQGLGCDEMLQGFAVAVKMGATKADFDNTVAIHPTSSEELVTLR
Kind of experiment: Inhibition of human glutathione reductase.

Experiment [6] has as its target T1, Trypanothione reductase. Description: Mixed type inhibition of recombinant trypanothione reductase from Trypanosoma brucei brucei S427 by Lineweaver burk method.

T1 sequence (P39051 whole entry): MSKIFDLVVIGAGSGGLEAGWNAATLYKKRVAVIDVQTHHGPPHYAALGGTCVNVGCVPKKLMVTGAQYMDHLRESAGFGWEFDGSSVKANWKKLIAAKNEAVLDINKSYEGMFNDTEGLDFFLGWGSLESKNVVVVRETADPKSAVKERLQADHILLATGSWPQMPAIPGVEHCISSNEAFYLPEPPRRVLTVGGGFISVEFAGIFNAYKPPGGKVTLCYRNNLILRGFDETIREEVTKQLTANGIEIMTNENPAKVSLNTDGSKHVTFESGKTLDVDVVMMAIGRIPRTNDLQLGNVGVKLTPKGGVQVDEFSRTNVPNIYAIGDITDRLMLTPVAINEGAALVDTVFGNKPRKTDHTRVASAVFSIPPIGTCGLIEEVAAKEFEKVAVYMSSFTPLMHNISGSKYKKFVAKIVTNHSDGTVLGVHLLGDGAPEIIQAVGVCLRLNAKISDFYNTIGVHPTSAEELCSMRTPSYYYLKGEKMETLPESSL
Trypanothione reductase (Trypanosoma cruzi, UniProt P28593), sequence (P28593 whole entry): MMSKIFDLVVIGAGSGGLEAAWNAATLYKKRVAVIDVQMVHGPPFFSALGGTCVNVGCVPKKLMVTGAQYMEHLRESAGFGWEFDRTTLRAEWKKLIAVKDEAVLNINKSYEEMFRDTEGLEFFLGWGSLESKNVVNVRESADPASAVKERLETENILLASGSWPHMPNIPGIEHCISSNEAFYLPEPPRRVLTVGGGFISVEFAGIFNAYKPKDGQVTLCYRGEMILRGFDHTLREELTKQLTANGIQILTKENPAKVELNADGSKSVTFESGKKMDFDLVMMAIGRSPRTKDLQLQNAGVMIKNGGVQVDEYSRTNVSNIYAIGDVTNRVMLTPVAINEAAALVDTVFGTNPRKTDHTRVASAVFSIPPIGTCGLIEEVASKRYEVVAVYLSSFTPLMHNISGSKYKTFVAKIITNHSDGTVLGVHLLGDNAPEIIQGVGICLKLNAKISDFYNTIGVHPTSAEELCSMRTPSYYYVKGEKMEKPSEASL

As a reminder, the IC50 is the concentration needed to halve the response being measured. `COC(=O)CN1C(C)=Nc2ccc(C)cc2C1c1ccccc1` (racemic): the IC50 turned out to be 67000 nM on Trypanothione reductase [1] and 38000 nM at Trypanothione reductase [2].
A word on the EC50: it is the midpoint of the concentration-response curve. `CC1=Nc2ccc(Cl)cc2C(c2ccccc2)N1Cc1ccccc1F` (racemic): on Trypanothione reductase [1], the IC50 was determined as 940 nM. Besides, the EC50 was found to be 14000 nM in experiment [3] and 36000 nM with MRC5.
Consider `CC1=Nc2ccc(Cl)cc2C(c2ccccc2)N1Cc1cccc(N(C)C)c1` (racemic), for which the IC50 on Trypanothione reductase [1] was determined as 810 nM. Besides, the EC50 in experiment [3] was found to be 6400 nM; in the experiment on MRC5, 27000 nM.
Take `CC1=Nc2ccc(Cl)cc2C(c2ccccc2)N1CCN1CCCCC1` (racemic): the IC50 on Trypanothione reductase [1] turned out to be 1800 nM. Also, the EC50 in experiment [3] came to 1300 nM; in the experiment on MRC5 it was 14000 nM.
A word on the Ki: it is a dissociation constant, usually derived from enzyme kinetics or from competition with a known ligand. Turning to `CC1=Nc2ccc(Cl)cc2C(c2ccccc2)N1CCN1CCN(C)CC1` (racemic), at Trypanothione reductase [1], the IC50 turned out to be 930 nM. In addition, the midpoint of the response in the experiment with MRC5, the EC50, lay at 4600 nM. Further, at Trypanothione reductase [4], the Ki was found to be 320 nM.
With `COC(=O)CN1C(C)=Nc2ccc(Br)cc2C1c1ccccc1` (racemic), the IC50 was 6800 nM on Trypanothione reductase [1], 19000 nM against Trypanothione reductase [2] and greater than 100000 nM in experiment [5]. In addition, a half-maximal effect in experiment [3] (EC50) was put at 40000 nM.
For the compound `CC1=Nc2ccc(Cl)cc2C(c2ccccc2)N1CCNC(=O)c1ccco1` (racemic), the IC50 at Trypanothione reductase [1] turned out to be 860 nM. Also, the inhibition constant (Ki) at Trypanothione reductase [6] was determined as 2270 nM; at Trypanothione reductase [4] it was 440 nM. For the same compound, the EC50 was 19000 nM in experiment [3] and 22000 nM with MRC5.
As to `CC1=Nc2ccc(Cl)cc2C(c2ccccc2)N1CCNC(=O)CN(C)C` (racemic), the IC50 on Trypanothione reductase [1] was 810 nM. Besides, the EC50 in experiment [3] worked out at 13000 nM; with MRC5, 12000 nM.
For `CC1=Nc2ccc(Cl)cc2C(c2ccccc2)N1CCN1CCN(C(=O)c2ccco2)CC1` (racemic), in that order: 420 nM, 10000 nM and 23000 nM.
With `CC1=Nc2ccc(Cl)cc2C(c2ccccc2)N1CCN1CCN(C(=O)CN(C)C)CC1` (racemic), the IC50 on Trypanothione reductase [1] stood at 370 nM. For the same compound, the Ki on Trypanothione reductase [6] came out at 1780 nM; on Trypanothione reductase [4] it was 270 nM. Besides, the EC50 worked out at 5600 nM in experiment [3] and 6000 nM with MRC5.
`CC1=Nc2ccccc2C(c2ccccc2)N1CCN1CCCCC1` (racemic): at Trypanothione reductase [1], the IC50 was 780 nM. Besides, the values for the EC50 (in experiment [3]; with MRC5) were 12000 nM and 23000 nM, respectively.
In the case of `CC1=Nc2ccc(Br)cc2C(c2ccccc2)N1CCN1CCCCC1` (racemic), the IC50 on Trypanothione reductase [1] worked out at 790 nM. The EC50 in experiment [3] was 440 nM; with MRC5, 8400 nM.
Take `CC1=Nc2ccc(I)cc2C(c2ccccc2)N1CCN1CCCCC1` (racemic): the IC50 at Trypanothione reductase [1] came to 350 nM. The EC50 was found to be 550 nM in experiment [3] and 6800 nM with MRC5.
On to `CC1=Nc2ccc(-c3ccccc3)cc2C(c2ccccc2)N1CCN1CCCCC1` (racemic), for which the IC50 on Trypanothione reductase [1] is 7300 nM. For the same compound, the results for the EC50 (in experiment [3]; in the experiment on MRC5) were 750 nM and 3400 nM, respectively.
For the compound `CC1=Nc2ccc(Cl)cc2C(c2ccc(C)cc2)N1CCCN(C)C` (racemic), the IC50 at Trypanothione reductase [1] turned out to be 230 nM. For the same compound, the Ki on Trypanothione reductase [6] was determined as 1460 nM; at Trypanothione reductase [4], 190 nM. Besides, the EC50 in experiment [3] was found to be 730 nM; in the experiment with MRC5, 1900 nM.
Turning to `CC1=Nc2ccc(Cl)cc2C(O)(c2ccc(C)cc2)N1CCN1CCCCC1` (racemic), at Trypanothione reductase [1], the IC50 is 710 nM. For the same compound, the EC50 came to 1500 nM in experiment [3] and 5700 nM in the experiment with MRC5.
`CC1=Nc2ccc(Cl)cc2C(c2ccc(C)cc2)N1CCN1CCCCC1` (racemic): the IC50 on Trypanothione reductase [1] was found to be 590 nM. In addition, the EC50 was found to be 1400 nM in experiment [3] and 5000 nM in the experiment with MRC5.
